Source: ChEMBL document CHEMBL1122338, “Mutagenicity and chemistry of N-nitroso-N-(p-substituted-benzyl)methylamines” (1983)
“And” between values parts separate entries of the source, which are not always exact repeats. Equal entries are not always repeated.

What was measured:
S9 [1] = test: (§1) Activity expressed as no. of revertants per plate in strain TA1535 with and without hamster S9 cells (3 mg/plate) at the dose of 500 ug; assay type: functional, Cricetulus griseus
Outline: (§2)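 Ames plate incorporation test in Salmonella TA1535 (base-pair substitution detector), with or without Aroclor 1254-induced hamster S9 mix (3 mg/plate). Doses span a 10-point range of 1–1000 μg/plate. At least two independent dose-response studies, each on duplicate plates; mean revertants per plate reported. Counts are significant when above twice the historical or twice the current control mean, whichever is greater.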

S9 [2] = test: (§3) Activity expressed as no. of revertants per plate in strain TA1535 with and without hamster S9 cells (3 mg/plate) at the dose of 2.5 ug; assay type: functional, Cricetulus griseus; outline: as §2
S9 [3] = test: (§4) Activity expressed as no. of revertants per plate in strain TA1535 with hamster S9 cells (3 mg/plate); assay type: functional, Cricetulus griseus
S9 [4] = test: (§5) Activity expressed as no. of revertants per plate in strain TA1535 with and without hamster S9 cells (3 mg/plate) at the dose of 5 ug; assay type: functional, Cricetulus griseus; outline: as §2
S9 [5] = test: (§6) Activity expressed as no. of revertants per plate in strain TA1535 with and without hamster S9 cells (3 mg/plate) at the dose of 10 ug; assay type: functional, Cricetulus griseus; outline: as §2
S9 [6] = test: (§7) Activity expressed as no. of revertants per plate in strain TA1535 with and without hamster S9 cells (3 mg/plate) at the dose of 1 ug; assay type: functional, Cricetulus griseus; outline: as §2
S9 [7] = test: as §4; assay type: functional, Cricetulus griseus; outline: as §2; remark: listed apart in the source
S9 [8] = test: as §1; assay type: functional, Salmonella enterica subsp. enterica serovar Typhimurium; outline: as §2
S9 [9] = test: as §3; assay type: functional, Cricetulus griseus; remark: listed apart in the source
S9 [10] = test: Activity expressed as no. of revertants per plate in strain TA1535 with and without hamster S9 cells (3 mg/plate) at the dose of 25 ug; assay type: functional, Cricetulus griseus
S9 [11] = test: as §7; assay type: functional, Cricetulus griseus; remark: listed apart in the source
S9 [12] = test: as §5; assay type: functional, Cricetulus griseus; remark: listed apart in the source
S9 [13] = test: as §6; assay type: functional, Cricetulus griseus; remark: listed apart in the source
S9 [14] = test: (§8) Activity expressed as no. of revertants per plate in strain TA1535 with and without hamster S9 cells (3 mg/plate) at the dose of 250 ug; assay type: functional, Cricetulus griseus
S9 [15] = test: Activity expressed as no. of revertants per plate in strain TA1535 with and without hamster S9 cells (3 mg/plate) at the dose of 1000 ug; assay type: functional, Cricetulus griseus
S9 [16] = test: as §1; assay type: functional, Cricetulus griseus; remark: listed apart in the source
S9 [17] = test: Activity expressed as no. of revertants per plate in strain TA1535 with and without hamster S9 cells (3 mg/plate) at the dose of 100 ug; assay type: functional, Cricetulus griseus
Salmonella typhimurium = test: Activity expressed as no. of revertants per plate in Salmonella Typhimurium TA1535 with and without hamster S9 cells (3 mg/plate) at the dose of 50 ug; assay type: functional, Salmonella enterica subsp. enterica serovar Typhimurium
S9 [18] = test: as §8; assay type: functional, Cricetulus griseus; outline: as §2; remark: listed apart in the source
S9 [19] = test: Activity expressed as no. of revertants per plate in strain TA1535 without hamster S9 cells (3 mg/plate) at the dose of 50 ug; assay type: functional, Cricetulus griseus; outline: as §2
S9 [20] = test: Activity expressed as no. of revertants per plate in strain TA1535 without hamster S9 cells (3 mg/plate) at the dose of 250 ug; assay type: functional, Cricetulus griseus; outline: as §2

| SMILES | Activity (S9 [3]) | Activity (S9 [9]) | Activity (S9 [10]) | Activity (S9 [11]) | Activity (S9 [12]) | Activity (S9 [13]) | Activity (S9 [14]) | Activity (S9 [17]) | also measured |
| --- | --- | --- | --- | --- | --- | --- | --- | --- | --- |
| CN(Cc1ccc(Cl)cc1)N=O | 13 | – | – | – | – | – | – | – | Activity (S9 [1]): 10; Activity (S9 [2]): 18 and 15; Activity (S9 [4]): 20 and 17; Activity (S9 [5]): 12 and 32; Activity (S9 [6]): 13 and 9; Activity (S9 [7]): 19; Activity (S9 [8]): 913 |
| CN(Cc1ccc(C#N)cc1)N=O | 21 and 13 | 26 and 19 | 29 and 45 | 25 and 14 | 29 | 23 and 32 | – | – | – |
| CN(Cc1ccc([N+](=O)[O-])cc1)N=O | 13 and 9 | 18 and 15 | 13 and 27 | 17 and 11 | 14 and 11 | 10 and 12 | – | – | – |
| CN(Cc1ccc(C(=O)O)cc1)N=O | 11 and 6 | 12 and 6 | 6 and 4 | 12 and 8 | 13 and 6 | – | 15 and 7 | 13 and 10 | Activity (S9 [15]): 14 and 9; Activity (S9 [16]): 10 and 8; Activity (Salmonella typhimurium): 8 and 5 and 10 and 7 |
| CN(Cc1ccc(F)cc1)N=O | 14 and 6 | 16 and 7 | 13 and 17 | 15 and 8 | 12 and 10 | 13 and 8 | 39 | – | Activity (S9 [18]): 17; Activity (S9 [15]): 16; Activity (S9 [16]): 21 and 50 |
| CN(Cc1ccccc1)N=O | 14 and 20 | 18 and 24 | 18 and 24 | 14 and 21 | 15 and 24 | 12 | 23 and 58 | 17 and 44 | – |
| COc1ccc(CN(C)N=O)cc1 | 11 and 8 | 21 and 19 | 18 and 17 | 10 and 13 | 15 and 10 | 24 and 14 | 56 | 15 and 44 | Activity (S9 [19]): 19; Activity (Salmonella typhimurium): 11 and 26; Activity (S9 [20]): 20 |
